Assay results reported in ChEMBL document CHEMBL3112425, “Design, synthesis, and structure-activity relationship studies of a potent PACE4 inhibitor” (J Med Chem, 2014).
Square brackets hold non-standard residues; d marks the D form. Peptide text beside a SMILES is read from it. * marks the point of attachment. NH(4-amidinobenzyl) = N=C(N)c1ccc(CN*)cc1; Nle = CCCC[C@H](N)C(=O)O

Experiments:
[1] = target: T1, Proprotein convertase subtilisin/kexin type 6 (Homo sapiens, UniProt P29122); experiment: Inhibition of human recombinant PACE4 expressed in drosophila schneider 2 cells using pyroGlu-Arg-Thr-Lys-Arg-AMC as substrate after 1 hr
T1 sequence (P29122 whole entry): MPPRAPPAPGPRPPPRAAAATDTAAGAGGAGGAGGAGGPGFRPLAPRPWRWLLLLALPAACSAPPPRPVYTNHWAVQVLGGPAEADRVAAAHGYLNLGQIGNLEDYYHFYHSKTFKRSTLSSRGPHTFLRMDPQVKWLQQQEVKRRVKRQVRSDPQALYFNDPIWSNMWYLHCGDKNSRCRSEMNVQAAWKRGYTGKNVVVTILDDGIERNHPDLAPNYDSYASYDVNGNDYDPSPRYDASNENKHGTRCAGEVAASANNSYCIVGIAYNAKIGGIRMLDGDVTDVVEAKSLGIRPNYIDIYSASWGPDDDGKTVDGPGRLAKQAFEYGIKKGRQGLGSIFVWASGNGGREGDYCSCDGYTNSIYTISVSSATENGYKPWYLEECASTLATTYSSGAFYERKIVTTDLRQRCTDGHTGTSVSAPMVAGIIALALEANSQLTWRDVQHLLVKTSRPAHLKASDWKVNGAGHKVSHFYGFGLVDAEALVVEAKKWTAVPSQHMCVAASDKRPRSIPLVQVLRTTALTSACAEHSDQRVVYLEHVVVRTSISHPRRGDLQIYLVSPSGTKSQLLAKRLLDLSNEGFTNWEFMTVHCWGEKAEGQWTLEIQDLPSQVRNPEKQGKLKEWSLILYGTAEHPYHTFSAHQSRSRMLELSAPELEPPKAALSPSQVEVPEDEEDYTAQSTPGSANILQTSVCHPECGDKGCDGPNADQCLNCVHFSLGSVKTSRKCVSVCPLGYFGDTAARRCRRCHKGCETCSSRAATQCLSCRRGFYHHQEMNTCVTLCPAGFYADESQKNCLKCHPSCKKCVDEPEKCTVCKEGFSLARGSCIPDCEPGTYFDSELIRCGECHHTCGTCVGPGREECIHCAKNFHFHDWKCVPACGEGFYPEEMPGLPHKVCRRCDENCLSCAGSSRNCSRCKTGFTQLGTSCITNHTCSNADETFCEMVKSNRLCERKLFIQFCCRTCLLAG
Method in brief: (§1)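 Human enzymes were expressed in Drosophila S2 cells and purified. Fluorogenic pyroGlu-RTKR-AMC was used at fixed concentration with varied inhibitor, 37 °C over 1 h. Buffers: furin, 100 mM Hepes pH 7.5, 1 mM CaCl2, 1 mM β-mercaptoethanol, 1.8 mg/mL BSA; PACE4 and PC7, 20 mM Bis-Tris pH 6.5, 1 mM CaCl2, 1.8 mg/mL BSA; PC2, same buffer at pH 5.7. Ki from IC50 (Cheng–Prusoff), or apparent Ki (Morrison) for tight binders. Triplicate, mean ± SD.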

DU-145 [2] = experiment: Cellular uptake in human DU145 cells after 1 hr by propidium iodide staining-based FACS analysis; assay type: ADME, cell-based; conditions: du-145, 1 h
Method in brief: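 FITC-βAla-labelled peptides at 10 μM were given to DU145 cells for 1 h in serum-free RPMI. Cells were collected, then washed twice with 0.05% trypsin (5 min, 37 °C) to strip membrane-bound peptide. Propidium iodide (10 μg/mL, 2 min) excluded damaged cells. FACS read 10 000 events/sample as geometric mean fluorescence, against untreated-cell autofluorescence.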

[3] = Acute toxicity in human DU145 cells assessed as cell death/lysis at 100 uM after 4 hrs by LDH assay; assay type: cell-based, DU-145; conditions: read-out: INH
Method in brief: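 DU145 cells (RPMI 1640, 5% FBS, 37 °C, 5% CO2) plated; 24 h later peptides added at 100 μM. After 4 h, release of lactate dehydrogenase into the medium was quantified enzymatically with a commercial LDH cytotoxicity kit as the measure of acute membrane damage/lysis.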

[4] = Half life in CD-1 mouse plasma at 0.5 ug/uL by RP-HPLC analysis; assay type: ADME, cell-free
Method in brief: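 Peptides at 0.5 μg/μL were incubated at 37 °C in heparinized plasma pooled from mixed-sex CD1 mice. At each time point the reaction was stopped with 1 M guanidinium-HCl, then acetonitrile, and proteins were spun out. Supernatant peptide AUC (RP-HPLC) was compared with non-incubated samples. Half-life came from a one-phase decay fit. Run ≥3 times, duplicate per time point.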

PC-3 [5] = experiment: Cytotoxicity against human PC3 cells up to 350 uM after 72 hrs by MTT assay; assay type: functional
Method in brief: (§2)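 Prostate cancer cells were kept in RPMI 1640 at 37 °C, 5% CO2, with 5% FBS for DU145 and 10% FBS for LNCaP and PC3. After 24 h, medium was changed and peptides added at various concentrations, up to 350 μM. Viability was read by MTT after 72 h treatment. IC50 from dose–response curves, triplicate, mean ± SEM.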

Plasma = experiment: Drug degradation in CD-1 mouse plasma at 0.5 ug/uL after 30 mins by MALDI-TOF MS analysis; assay type: ADME, cell-free; conditions: 0.5 h
Method in brief: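 For fragment mapping, 100 μg peptide was incubated in murine plasma at 37 °C. At each time point, plasma samples were quenched with 3% TFA. Proteins were precipitated with 2 volumes acetonitrile and centrifuged at 17 000g. Supernatants were analyzed by MALDI-TOF MS for C-terminally truncated fragments.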

Furin = Furin (Homo sapiens, UniProt P09958); experiment: Inhibition of human recombinant furin expressed in drosophila schneider 2 cells using pyroGlu-Arg-Thr-Lys-Arg-AMC as substrate after 1 hr; method in brief: as §1
Furin, sequence (P09958 whole entry): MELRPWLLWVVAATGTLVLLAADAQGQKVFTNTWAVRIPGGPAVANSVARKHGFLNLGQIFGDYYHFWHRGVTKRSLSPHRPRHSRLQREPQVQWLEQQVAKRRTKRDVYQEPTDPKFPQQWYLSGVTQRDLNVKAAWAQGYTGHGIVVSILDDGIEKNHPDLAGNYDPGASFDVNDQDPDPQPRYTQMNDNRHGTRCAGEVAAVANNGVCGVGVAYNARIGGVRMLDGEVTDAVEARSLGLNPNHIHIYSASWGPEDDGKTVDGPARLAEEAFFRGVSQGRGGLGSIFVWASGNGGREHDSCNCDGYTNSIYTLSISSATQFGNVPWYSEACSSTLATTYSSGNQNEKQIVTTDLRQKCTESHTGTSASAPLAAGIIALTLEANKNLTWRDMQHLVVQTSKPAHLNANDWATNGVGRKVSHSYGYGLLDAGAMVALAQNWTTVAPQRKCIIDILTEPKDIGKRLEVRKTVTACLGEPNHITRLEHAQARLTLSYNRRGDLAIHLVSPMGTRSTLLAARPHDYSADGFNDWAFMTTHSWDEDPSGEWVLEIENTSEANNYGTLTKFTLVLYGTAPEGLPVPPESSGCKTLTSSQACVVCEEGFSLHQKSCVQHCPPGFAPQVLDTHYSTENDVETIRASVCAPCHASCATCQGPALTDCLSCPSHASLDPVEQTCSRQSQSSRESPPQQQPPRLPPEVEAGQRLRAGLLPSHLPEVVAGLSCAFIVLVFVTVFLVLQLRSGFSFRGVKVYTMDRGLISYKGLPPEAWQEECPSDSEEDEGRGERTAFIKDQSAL

LNCaP [6] = experiment: Cytotoxicity against human LNCAP cells after 72 hrs by MTT assay; assay type: functional, cell-based; method in brief: as §2
PC-3 [7] = experiment: Cytotoxicity against human PC3 cells after 72 hrs by MTT assay; assay type: functional, cell-based; conditions: PC-3, 72 h; method in brief: as §2
DU-145 [8] = experiment: Cytotoxicity against human DU145 cells after 72 hrs by MTT assay; assay type: functional, cell-based; conditions: DU-145, 72 h; method in brief: as §2
DU-145 [9] = experiment: Cytotoxicity against human DU145 cells up to 350 uM after 72 hrs by MTT assay; assay type: functional; method in brief: as §2
LNCaP [10] = experiment: Cytotoxicity against human LNCAP cells up to 350 uM after 72 hrs by MTT assay; assay type: functional; method in brief: as §2
[11] = target: T2, Neuroendocrine convertase 2 (Homo sapiens, UniProt P16519); experiment: Inhibition of human PC2 expressed in drosophila schneider 2 cells using pyroGlu-Arg-Thr-Lys-Arg-AMC as substrate after 1 hr; method in brief: as §1
T2 sequence (P16519 whole entry): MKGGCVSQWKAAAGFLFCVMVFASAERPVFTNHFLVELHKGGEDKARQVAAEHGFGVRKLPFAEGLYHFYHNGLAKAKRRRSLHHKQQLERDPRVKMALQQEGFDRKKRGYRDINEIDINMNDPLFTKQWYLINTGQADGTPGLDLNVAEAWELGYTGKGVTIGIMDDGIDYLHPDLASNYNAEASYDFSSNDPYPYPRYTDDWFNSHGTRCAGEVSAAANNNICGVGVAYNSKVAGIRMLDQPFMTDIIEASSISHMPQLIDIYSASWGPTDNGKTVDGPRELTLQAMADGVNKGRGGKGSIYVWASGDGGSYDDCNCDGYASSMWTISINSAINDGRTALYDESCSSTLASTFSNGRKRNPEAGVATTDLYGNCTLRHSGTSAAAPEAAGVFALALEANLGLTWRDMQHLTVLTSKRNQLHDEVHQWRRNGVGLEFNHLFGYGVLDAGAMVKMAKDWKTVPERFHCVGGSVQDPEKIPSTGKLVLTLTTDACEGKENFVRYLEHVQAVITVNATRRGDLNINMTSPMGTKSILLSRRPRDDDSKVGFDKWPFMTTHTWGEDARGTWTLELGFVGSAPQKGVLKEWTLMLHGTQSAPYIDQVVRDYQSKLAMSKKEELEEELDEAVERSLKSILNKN

[12] = target: T3, Proprotein convertase subtilisin/kexin type 7 (Homo sapiens, UniProt Q16549); experiment: Inhibition of human PC7 expressed in drosophila schneider 2 cells using pyroGlu-Arg-Thr-Lys-Arg-AMC as substrate after 1 hr; method in brief: as §1
T3 sequence (Q16549 whole entry): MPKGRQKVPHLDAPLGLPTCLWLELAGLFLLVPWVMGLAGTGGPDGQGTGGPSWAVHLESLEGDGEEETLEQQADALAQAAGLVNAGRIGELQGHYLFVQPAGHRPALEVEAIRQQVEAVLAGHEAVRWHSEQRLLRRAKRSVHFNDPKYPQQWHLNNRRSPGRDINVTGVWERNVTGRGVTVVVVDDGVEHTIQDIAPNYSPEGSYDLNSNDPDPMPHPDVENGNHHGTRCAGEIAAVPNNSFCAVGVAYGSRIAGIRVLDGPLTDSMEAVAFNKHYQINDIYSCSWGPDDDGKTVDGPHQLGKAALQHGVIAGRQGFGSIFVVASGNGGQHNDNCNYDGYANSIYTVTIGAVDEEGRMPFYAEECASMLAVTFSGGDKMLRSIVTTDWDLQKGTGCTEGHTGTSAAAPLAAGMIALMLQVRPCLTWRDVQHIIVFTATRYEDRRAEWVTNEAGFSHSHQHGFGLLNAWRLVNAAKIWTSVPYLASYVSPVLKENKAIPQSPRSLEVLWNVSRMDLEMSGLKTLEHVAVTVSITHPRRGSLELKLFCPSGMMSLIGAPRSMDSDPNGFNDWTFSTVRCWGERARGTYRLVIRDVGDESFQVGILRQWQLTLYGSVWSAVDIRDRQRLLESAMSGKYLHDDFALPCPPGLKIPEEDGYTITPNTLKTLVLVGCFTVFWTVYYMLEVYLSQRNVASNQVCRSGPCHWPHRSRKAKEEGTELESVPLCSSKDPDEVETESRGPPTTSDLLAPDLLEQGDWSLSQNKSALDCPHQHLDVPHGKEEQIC

Ki [1] [nM] | half-life at 0.5 ug/uL [4] [min] | Stability (Plasma) | Ki [11] [nM] | Ki [12] [nM] | Compound | Drug uptake (DU-145 [2]) | cytotoxicity at 4 h, 100 µM [3] [%] | inhibition (INH) (PC-3 [5]) [%] | Ki (Furin) [nM] | IC50 (LNCaP [6]) [µM] | IC50 (PC-3 [7]) [µM] | IC50 (DU-145 [8]) [µM] | inhibition (INH) (DU-145 [9]) [%] | inhibition (INH) (LNCaP [10]) [%]
20 | 306 | Unstable | – | – | CC(=O)N[C@@H](CC(C)C)C(=O)N[C@@H](CC(C)C)C(=O)N[C@@H](CC(C)C)C(=O)N[C@@H](CC(C)C)C(=O)N[C@@H](CCCNC(=N)N)C(=O)N[C@H](C(=O)N[C@@H](CCCCN)C(=O)N[C@@H](CCCNC(=N)N)C(N)=O)C(C)C | Active | < 5 | <50 | – | – | – | – | – | –
3.1 | 720 | Unstable | 0.24 | 13.8 | CC(=O)N[C@@H](CC(C)C)C(=O)N[C@@H](CC(C)C)C(=O)N[C@@H](CC(C)C)C(=O)N[C@@H](CC(C)C)C(=O)N[C@@H](CCCN=C(N)N)C(=O)N[C@H](C(=O)N[C@@H](CCCCN)C(=O)NCc1ccc(C(=N)N)cc1)C(C)C (Ac-LLLLRVK-{NH(4-amidinobenzyl)}) | – | < 5 | – | 4.3 | – | – | – | – | –
385 | – | – | – | – | CCCC[C@H](NC(=O)[C@H](CC(C)C)NC(=O)[C@H](CC(C)C)NC(C)=O)C(=O)N[C@@H](CC(C)C)C(=O)N[C@@H](CCCNC(=N)N)C(=O)N[C@H](C(=O)N[C@@H](CCCCN)C(=O)N[C@@H](CCCNC(=N)N)C(N)=O)C(C)C (Ac-LL[Nle]LRVKR-NH2) | – | < 5 | <50 | 1980 | – | – | 190 | – | <50

Compound | Ki [1] [nM] | half-life at 0.5 ug/uL [4] [min] | Stability (Plasma) | Ki [11] [nM] | Ki [12] [nM] | Drug uptake (DU-145 [2]) | cytotoxicity at 4 h, 100 µM [3] [%] | inhibition (INH) (PC-3 [5]) [%] | Ki (Furin) [nM] | IC50 (LNCaP [6]) [µM] | IC50 (PC-3 [7]) [µM] | IC50 (DU-145 [8]) [µM] | inhibition (INH) (DU-145 [9]) [%] | inhibition (INH) (LNCaP [10]) [%]
CC(=O)N[C@H](CC(C)C)C(=O)N[C@@H](CC(C)C)C(=O)N[C@@H](CC(C)C)C(=O)N[C@@H](CC(C)C)C(=O)N[C@@H](CCCN=C(N)N)C(=O)N[C@H](C(=O)N[C@@H](CCCCN)C(=O)N[C@@H](CCCN=C(N)N)C(N)=O)C(C)C | 24 | 516 | Unstable | – | – | Active | < 5 | – | 760 | 150 | 190 | 70 | – | –
CC(=O)N[C@H](CC(C)C)C(=O)N[C@H](CC(C)C)C(=O)N[C@H](CC(C)C)C(=O)N[C@H](CC(C)C)C(=O)N[C@@H](CCCNC(=N)N)C(=O)N[C@H](C(=O)N[C@@H](CCCCN)C(=O)N[C@@H](CCCNC(=N)N)C(N)=O)C(C)C | 14000 | – | – | – | – | – | < 5 | <50 | 7300 | – | – | – | <50 | <50
